One block for each molecule: values may come before it.
Legend:
[1] = Cytotoxicity against mouse SM1 cells at 100 nM by ApoTox-Glo triplex assay; assay type: cell-based; settings: 0.1 µM
Method in brief: (§1)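 SM1 cells treated with HDAC inhibitors, with pan-HDACi and assay controls on every plate. ApoTox-Glo triplex readout: viability fluorescence 400Ex/505Em, cytotoxicity fluorescence 485Ex/520Em, then caspase 3/7 reagent read by luminescence for apoptosis.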

[2] = Induction of apoptosis in mouse SM1 cells at 100 nM by caspase3/7 reagent based luminescence assay; assay type: cell-based; settings: 0.1 µM; method in brief: as §1
[3] = target: T1, Histone deacetylase 1 (Homo sapiens, UniProt Q13547); test: Inhibition of human recombinant HDAC1 using fluorogenic HDAC substrate by fluorescence assay
T1 sequence (Q13547 whole entry): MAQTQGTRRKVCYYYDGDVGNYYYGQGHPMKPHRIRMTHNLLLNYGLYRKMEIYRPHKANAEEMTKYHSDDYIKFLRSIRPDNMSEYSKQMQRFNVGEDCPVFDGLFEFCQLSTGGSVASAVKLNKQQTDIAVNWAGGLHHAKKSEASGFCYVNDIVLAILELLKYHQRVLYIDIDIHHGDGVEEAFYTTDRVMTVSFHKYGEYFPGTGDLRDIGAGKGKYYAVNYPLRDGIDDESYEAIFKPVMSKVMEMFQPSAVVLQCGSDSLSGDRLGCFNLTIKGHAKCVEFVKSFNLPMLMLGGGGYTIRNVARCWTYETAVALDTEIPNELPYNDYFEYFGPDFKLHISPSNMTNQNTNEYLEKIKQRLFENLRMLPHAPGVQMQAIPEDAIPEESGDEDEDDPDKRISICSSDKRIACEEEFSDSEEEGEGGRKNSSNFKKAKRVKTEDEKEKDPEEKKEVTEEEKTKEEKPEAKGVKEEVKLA
Method in brief: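 Human full-length recombinant HDAC1 expressed in Sf9 cells via baculovirus. Substrate was the fluorogenic acetylated p53 379-382 peptide RHKKAc (50 µM) in pH 8.0 Tris buffer with NaCl, KCl, MgCl2, BSA and 1% DMSO final. Enzyme and compound were preincubated 5-10 min, then reacted 2 h at 30 °C. Developer plus TSA stopped the reaction; endpoint fluorescence was read.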

[4] = target: T1, Histone deacetylase 1; test: Inhibition of human recombinant HDAC1 using fluorogenic substrate incubated for 15 mins by fluorescence assay
[5] = target: T2, Protein deacetylase HDAC6 (Homo sapiens, UniProt Q9UBN7); test: Inhibition of human recombinant HDAC6 using fluorogenic substrate incubated for 30 mins by fluorescence assay
T2 sequence (Q9UBN7 whole entry): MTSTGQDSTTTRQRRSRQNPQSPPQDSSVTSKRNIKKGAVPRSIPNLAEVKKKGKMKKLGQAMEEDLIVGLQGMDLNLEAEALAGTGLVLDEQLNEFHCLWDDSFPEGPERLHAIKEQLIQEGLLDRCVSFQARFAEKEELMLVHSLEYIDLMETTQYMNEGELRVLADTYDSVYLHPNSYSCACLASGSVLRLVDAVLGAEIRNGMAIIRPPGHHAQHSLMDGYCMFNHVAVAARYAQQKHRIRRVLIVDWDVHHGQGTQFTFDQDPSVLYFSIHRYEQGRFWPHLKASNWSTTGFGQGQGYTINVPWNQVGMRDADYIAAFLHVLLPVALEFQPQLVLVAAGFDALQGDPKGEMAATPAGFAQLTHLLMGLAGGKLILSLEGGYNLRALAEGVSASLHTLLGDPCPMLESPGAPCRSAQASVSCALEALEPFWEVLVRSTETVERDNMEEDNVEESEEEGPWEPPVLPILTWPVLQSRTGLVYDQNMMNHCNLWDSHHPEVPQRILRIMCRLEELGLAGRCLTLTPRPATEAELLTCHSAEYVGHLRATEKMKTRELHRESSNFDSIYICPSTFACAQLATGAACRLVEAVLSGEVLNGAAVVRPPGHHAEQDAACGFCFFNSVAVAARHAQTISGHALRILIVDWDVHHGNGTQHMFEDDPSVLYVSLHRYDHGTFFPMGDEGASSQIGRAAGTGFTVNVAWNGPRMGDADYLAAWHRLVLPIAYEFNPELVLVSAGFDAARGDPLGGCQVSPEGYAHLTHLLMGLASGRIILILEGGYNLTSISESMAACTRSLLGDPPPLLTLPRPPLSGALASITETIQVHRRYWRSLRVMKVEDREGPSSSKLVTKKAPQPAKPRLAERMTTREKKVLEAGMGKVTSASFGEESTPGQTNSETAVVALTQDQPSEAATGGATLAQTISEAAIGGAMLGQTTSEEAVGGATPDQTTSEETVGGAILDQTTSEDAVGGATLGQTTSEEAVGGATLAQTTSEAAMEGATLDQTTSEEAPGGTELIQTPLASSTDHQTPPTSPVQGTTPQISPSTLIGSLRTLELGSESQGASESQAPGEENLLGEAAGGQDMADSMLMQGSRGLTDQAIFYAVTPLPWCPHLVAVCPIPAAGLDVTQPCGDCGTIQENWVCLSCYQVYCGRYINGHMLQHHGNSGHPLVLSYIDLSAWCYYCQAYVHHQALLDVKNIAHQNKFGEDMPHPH

[6] = species: Homo sapiens; test: Selectivity index, ratio of IC50 for inhibition of human recombinant HDAC1 using fluorogenic substrate incubated for 15 mins by fluorescence assay to IC50 for inhibition of human recombinant HDAC6 using fluorogenic substrate incubated for 30 mins by fluorescence assay
[7] = species: Homo sapiens; test: Selectivity index, ratio of IC50 for recombinant full length C-terminal His/FLAG tagged human HDAC1 (1 to 482 residues) expressed in baculovirus infected sf9 insect cells using p53 (379 to 382 residues) derived fluorogenic peptide RHKKAc as substrate preincubated for 5 to 10 mins followed by …
[8] = Half life in human liver microsomes in presence of NADPH; assay type: ADME, Microsome
Method in brief: (§2)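 Liver microsomal stability in mouse and human microsomes with NADPH; half-life in minutes.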

[9] = Half life in mouse liver microsomes in presence of NADPH; assay type: ADME, Microsome; method in brief: as §2
[10] = test system: Salmonella typhimurium; test: Genotoxicity against Salmonella Typhimurium TA97A assessed as revertant colonies at 0.075 to 250 ug/well by Ames test; assay type: toxicity, organism-based; settings: salmonella enterica subsp. enterica serovar typhimurium
[11] = test system: Salmonella typhimurium; test: Genotoxicity against Salmonella Typhimurium TA97A assessed as revertant colonies at 0.075 to 250 ug/well in presence of mammalian microsomal enzyme S9 mix by Ames test; assay type: toxicity, organism-based; settings: salmonella enterica subsp. enterica serovar typhimurium
[12] = test system: Salmonella typhimurium; test: Genotoxicity against Salmonella Typhimurium TA1537 assessed as revertant colonies at 0.075 to 250 ug/well by Ames test; assay type: toxicity, organism-based; settings: salmonella enterica subsp. enterica serovar typhimurium
[13] = test system: Salmonella typhimurium; test: Genotoxicity against Salmonella Typhimurium TA1537 assessed as revertant colonies at 0.075 to 250 ug/well in presence of mammalian microsomal enzyme S9 mix by Ames test; assay type: toxicity, organism-based; settings: salmonella enterica subsp. enterica serovar typhimurium
[14] = target: T1, Histone deacetylase 1; test: (§3) Inhibition of recombinant full length C-terminal His/FLAG tagged human HDAC1 (1 to 482 residues) expressed in baculovirus infected sf9 insect cells using p53 (379 to 382 residues) derived fluorogenic peptide RHKKAc as substrate preincubated for 5 to 10 mins followed by substrate addition and further incubated for 2 hrs by fluorescence assay
[15] = target: T2, Protein deacetylase HDAC6; test: as §3, with “N-terminal GST-tagged” for “full length C-terminal His/FLAG tagged”, “HDAC6” for “HDAC1”, “1215” for “482”
[16] = target: T1, Histone deacetylase 1; test: Inhibition of recombinant human HDAC1 expressed in HEK293T/17 cells using Ac-GAK(Ac)-AMC as substrate preincubated for 10 mins followed by substrate addition and measured after 30 mins by fluorescence-based assay
Method in brief: (§4)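 Human HDACs expressed as Strep-tagged fusions in transiently transfected HEK293/T17 cells, purified by Strep-Tactin. Substrate at 10 µM: Ac-GAK(Ac)-AMC for HDAC1/6, Boc-Lys(TFA)-AMC for the others. Reaction 30 min at 37 °C, trypsin stop, fluorescence 365/440 nm. 10-point 3-fold series from 100 µM, mean of two experiments.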

[17] = target: Histone deacetylase 4 (Homo sapiens, UniProt P56524); test: Inhibition of recombinant human HDAC4 expressed in HEK293T/17 cells using Boc-Lys(TFA)-AMC as substrate preincubated for 10 mins followed by substrate addition and measured after 30 mins by fluorescence-based assay; method in brief: as §4
Chain of Histone deacetylase 4 (P56524 whole entry): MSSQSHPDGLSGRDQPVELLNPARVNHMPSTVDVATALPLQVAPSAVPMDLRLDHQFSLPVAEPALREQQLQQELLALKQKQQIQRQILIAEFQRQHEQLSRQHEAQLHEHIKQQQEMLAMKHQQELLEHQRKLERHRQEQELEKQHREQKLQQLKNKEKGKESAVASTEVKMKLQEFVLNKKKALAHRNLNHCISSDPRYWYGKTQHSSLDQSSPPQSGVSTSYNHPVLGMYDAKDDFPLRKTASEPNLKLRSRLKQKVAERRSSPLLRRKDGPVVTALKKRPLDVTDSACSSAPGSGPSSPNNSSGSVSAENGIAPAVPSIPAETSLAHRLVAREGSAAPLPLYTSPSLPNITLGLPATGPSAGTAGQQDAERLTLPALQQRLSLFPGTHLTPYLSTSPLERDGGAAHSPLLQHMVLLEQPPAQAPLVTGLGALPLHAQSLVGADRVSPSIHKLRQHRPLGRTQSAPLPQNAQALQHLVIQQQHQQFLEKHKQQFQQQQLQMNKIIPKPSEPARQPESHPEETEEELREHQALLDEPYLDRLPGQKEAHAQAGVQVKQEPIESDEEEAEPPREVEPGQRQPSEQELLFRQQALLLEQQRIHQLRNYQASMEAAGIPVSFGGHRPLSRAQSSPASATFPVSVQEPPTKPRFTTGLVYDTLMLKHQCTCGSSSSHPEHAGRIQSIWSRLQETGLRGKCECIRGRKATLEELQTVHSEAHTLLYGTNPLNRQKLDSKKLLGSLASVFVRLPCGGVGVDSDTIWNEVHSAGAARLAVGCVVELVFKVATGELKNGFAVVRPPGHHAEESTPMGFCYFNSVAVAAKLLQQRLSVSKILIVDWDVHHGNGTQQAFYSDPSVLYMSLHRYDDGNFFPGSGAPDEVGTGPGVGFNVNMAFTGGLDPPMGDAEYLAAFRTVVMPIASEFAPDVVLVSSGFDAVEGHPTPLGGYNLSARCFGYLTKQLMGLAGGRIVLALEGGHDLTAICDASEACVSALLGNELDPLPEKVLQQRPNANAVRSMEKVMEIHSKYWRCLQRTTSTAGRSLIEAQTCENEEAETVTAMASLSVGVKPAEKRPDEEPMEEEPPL

[18] = target: Histone deacetylase 5 (Homo sapiens, UniProt Q9UQL6); test: Inhibition of recombinant human HDAC5 expressed in HEK293T/17 cells using Boc-Lys(TFA)-AMC as substrate preincubated for 10 mins followed by substrate addition and measured after 30 mins by fluorescence-based assay; method in brief: as §4
Chain of Histone deacetylase 5 (Q9UQL6 whole entry): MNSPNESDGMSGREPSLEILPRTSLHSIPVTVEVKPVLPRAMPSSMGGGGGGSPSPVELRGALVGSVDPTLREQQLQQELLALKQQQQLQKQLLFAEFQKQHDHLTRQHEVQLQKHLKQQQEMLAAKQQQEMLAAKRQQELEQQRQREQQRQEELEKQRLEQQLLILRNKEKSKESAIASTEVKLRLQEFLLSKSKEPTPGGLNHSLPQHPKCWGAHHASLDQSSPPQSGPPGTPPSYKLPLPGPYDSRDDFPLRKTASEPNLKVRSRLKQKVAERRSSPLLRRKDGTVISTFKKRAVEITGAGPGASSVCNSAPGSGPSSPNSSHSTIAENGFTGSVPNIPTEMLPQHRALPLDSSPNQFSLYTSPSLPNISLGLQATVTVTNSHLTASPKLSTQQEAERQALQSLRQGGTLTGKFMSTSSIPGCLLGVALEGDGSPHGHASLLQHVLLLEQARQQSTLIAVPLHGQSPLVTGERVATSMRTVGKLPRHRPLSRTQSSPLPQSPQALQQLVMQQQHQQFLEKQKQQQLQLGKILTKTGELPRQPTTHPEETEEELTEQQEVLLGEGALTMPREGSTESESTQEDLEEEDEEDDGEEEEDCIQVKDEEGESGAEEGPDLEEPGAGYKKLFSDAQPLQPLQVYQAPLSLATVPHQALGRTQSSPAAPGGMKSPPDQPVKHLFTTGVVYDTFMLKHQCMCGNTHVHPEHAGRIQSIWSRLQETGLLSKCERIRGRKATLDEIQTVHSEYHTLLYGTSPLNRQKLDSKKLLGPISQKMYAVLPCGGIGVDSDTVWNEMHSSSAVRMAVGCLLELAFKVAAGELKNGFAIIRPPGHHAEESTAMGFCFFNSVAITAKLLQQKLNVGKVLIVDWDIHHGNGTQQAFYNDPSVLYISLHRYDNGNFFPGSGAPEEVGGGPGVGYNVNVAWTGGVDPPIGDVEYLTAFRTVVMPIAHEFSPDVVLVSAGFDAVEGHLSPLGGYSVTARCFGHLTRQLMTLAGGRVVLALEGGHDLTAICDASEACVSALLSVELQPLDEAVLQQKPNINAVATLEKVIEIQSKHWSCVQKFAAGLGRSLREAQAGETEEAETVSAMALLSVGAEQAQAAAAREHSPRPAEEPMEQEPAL

[19] = target: T2, Protein deacetylase HDAC6; test: Inhibition of recombinant human HDAC6 expressed in HEK293T/17 cells using Ac-GAK(Ac)-AMC as substrate preincubated for 10 mins followed by substrate addition and measured after 30 mins by fluorescence-based assay
[20] = target: T3, Histone deacetylase 8 (Homo sapiens, UniProt Q9BY41); test: Inhibition of recombinant human HDAC8 expressed in HEK293T/17 cells using Boc-Lys(TFA)-AMC as substrate preincubated for 10 mins followed by substrate addition and measured after 30 mins by fluorescence-based assay; method in brief: as §4
T3 sequence (Q9BY41 whole entry): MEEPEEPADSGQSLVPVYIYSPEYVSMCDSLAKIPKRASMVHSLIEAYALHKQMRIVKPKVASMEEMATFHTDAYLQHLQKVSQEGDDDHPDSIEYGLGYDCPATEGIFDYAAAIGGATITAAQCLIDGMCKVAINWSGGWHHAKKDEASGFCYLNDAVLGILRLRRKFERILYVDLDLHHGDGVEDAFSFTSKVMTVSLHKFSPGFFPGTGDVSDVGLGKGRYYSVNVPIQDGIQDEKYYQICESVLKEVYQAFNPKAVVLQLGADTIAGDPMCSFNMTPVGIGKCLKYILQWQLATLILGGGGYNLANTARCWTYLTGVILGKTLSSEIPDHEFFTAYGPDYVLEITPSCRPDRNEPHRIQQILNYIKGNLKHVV

[21] = target: Histone deacetylase 9 (Homo sapiens, UniProt Q9UKV0); test: Inhibition of recombinant human HDAC9 expressed in HEK293T/17 cells using Boc-Lys(TFA)-AMC as substrate preincubated for 10 mins followed by substrate addition and measured after 30 mins by fluorescence-based assay; method in brief: as §4
Chain of Histone deacetylase 9 (Q9UKV0 whole entry): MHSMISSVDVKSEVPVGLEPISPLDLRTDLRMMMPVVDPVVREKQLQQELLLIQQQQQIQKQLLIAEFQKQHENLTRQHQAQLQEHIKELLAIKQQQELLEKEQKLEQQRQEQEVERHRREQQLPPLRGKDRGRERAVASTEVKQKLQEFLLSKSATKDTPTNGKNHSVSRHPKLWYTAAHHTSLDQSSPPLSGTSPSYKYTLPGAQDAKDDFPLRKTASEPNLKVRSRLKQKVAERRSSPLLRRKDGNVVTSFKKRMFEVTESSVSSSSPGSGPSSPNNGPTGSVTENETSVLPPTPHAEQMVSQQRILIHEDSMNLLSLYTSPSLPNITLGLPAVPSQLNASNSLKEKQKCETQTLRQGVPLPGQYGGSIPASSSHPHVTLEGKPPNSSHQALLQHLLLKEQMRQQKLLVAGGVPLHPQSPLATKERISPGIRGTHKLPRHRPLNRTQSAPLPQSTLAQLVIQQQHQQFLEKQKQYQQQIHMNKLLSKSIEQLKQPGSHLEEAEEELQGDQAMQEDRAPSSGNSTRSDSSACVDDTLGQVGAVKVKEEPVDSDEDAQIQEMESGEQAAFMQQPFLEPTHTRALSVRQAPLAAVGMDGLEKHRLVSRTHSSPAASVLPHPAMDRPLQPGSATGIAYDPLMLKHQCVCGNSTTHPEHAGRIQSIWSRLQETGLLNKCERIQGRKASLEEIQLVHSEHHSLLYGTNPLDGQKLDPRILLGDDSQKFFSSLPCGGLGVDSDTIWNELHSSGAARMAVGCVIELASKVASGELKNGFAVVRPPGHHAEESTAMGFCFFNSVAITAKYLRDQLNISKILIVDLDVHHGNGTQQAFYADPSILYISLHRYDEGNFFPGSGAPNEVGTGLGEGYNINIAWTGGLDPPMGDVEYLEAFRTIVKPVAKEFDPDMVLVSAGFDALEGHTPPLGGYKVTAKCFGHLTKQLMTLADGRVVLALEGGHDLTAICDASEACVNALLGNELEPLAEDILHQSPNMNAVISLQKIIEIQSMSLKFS

[22] = target: T4, Histone deacetylase 11 (Homo sapiens, UniProt Q96DB2); test: Inhibition of recombinant human HDAC11 expressed in HEK293T/17 cells using Boc-Lys(TFA)-AMC as substrate preincubated for 10 mins followed by substrate addition and measured after 30 mins by fluorescence-based assay; method in brief: as §4
T4 sequence (Q96DB2 whole entry): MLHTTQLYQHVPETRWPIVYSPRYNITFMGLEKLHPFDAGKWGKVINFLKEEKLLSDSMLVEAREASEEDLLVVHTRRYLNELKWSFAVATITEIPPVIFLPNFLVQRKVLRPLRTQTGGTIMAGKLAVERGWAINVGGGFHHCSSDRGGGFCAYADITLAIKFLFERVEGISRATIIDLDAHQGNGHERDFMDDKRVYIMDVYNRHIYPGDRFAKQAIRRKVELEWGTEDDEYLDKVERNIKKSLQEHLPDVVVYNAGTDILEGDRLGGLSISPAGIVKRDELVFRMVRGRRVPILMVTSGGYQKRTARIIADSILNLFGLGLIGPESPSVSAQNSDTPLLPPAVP

SMILES: Cc1[nH]c2ccccc2c1CCNCc1ccc(/C=C/C(=O)NO)cc1 [PANOBINOSTAT]
Activity [1]: Toxic
Activity [2]: Toxic

SMILES: CN(Cc1ccc(C(=O)NO)cc1F)CC12CC3CC(CC(C3)C1)C2
IC50 [3]: > 1000 nM

Now from value to molecule, other results behind:

IC50 [4]: 7500 nM
IC50 [5]: 14 nM
Ratio IC50 [6]: 535
SMILES: O=C(NO)c1ccc(CNCc2csc3ccccc23)cc1

half-life [8]: 85 min
half-life [9]: 16 min
SMILES: CC(C)(C)OC(=O)Nc1ccc(-c2cc(C(=O)NCCc3cc(C(=O)NO)no3)no2)cc1
Ratio IC50 [7]: 2820
Activity [10]: Non-Toxic
Activity [11]: Non-Toxic
Activity [12]: Non-Toxic
Activity [13]: Non-Toxic

IC50 [14]: 200 nM
IC50 [15]: 28 nM
IC50 [16]: 34 nM
IC50 [17]: 3530 nM
IC50 [18]: 3120 nM
IC50 [19]: 2 nM
IC50 [20]: 920 nM
IC50 [21]: 3070 nM
IC50 [22]: 1050 nM
SMILES: O=C(NO)c1ccc(CNC(=O)c2ccc(Cl)c(Cl)c2)cc1
